rRNA inh HTS – selective bacterial rRNA inhibition in E. coli; actives 1.6% (n = 350,000); GFP signal change (wild-type ribosome), % (no concentration beside the values); E. coli WT GFP vs humanized-ribosome RFP mutants, fluorescence, 24 h; stronger effect = lower value; DMSO median 0, no signal -100;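 active means significant combined selectivity score with lowered wild-type GFP, culture density cut under 30%, mutant RFP and density less affected; inactive means any of these conditions unmet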
PvdQ acylase – blocks Pseudomonas aeruginosa PvdQ acylase activity; purified PvdQ acylase, fluorescence plate reader; inhibition, % at 10 µM; actives 0.063% (n = 340,000); AID 488965; in the data active means inhibition above about 30%, passing the limit was not always enough
PDI inh – PDI (human) enzyme inhibition; P07237; PDI insulin aggregation turbidity, A650, 90 min; inhibition, % at 10 µM; actives 0.052% (n = 350,000); AID 588391;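 active means mean inhibition across replicates of 30% or more, whatever share of single replicates reach that level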
HIV Env fusion – HIV envelope-mediated fusion inhibition; HeLa-JRFL Env/CEM21 cell fusion, luciferase; inhibition, % at 12.3 µM; actives 1.1% (n = 360,000); AID 651610;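 active means mean replicate inhibition score of at least 50 and every replicate individually at or above 50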
FN deposition inh – fibronectin deposition inhibition; actives 0.086% (n = 350,000); inhibition, % at 12.6 µM; AID 743247; AH1F fibroblasts, Alexa488-fibronectin deposition fluorescence, overnight;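 active means mean inhibition across replicates of 30% or more, regardless of how many single replicates reach that level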
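material = AH1F fibroblast monolayer depositing Alexa488-labelled fibronectin into matrix | amount = 10000 AH1F cells/well | buffer or medium = DMEM plus 2% serum, read in PBS | incubation = 1 h cell adhesion before compound, then overnight fibronectin incubation | detection = fluorescence at 485 nm excitation, 525 nm emission | evaluation = percent inhibition as loss of matrix-bound fibronectin fluorescence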
ERp5 block – blocks human ERp5 reductase activity on insulin; Q15084; ERp5 insulin aggregation, absorbance 650 nm, 90 min; inhibition, % at 9.99 µM; actives 0.05% (n = 350,000);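 active means mean replicate inhibition above about 25%, with every replicate also reaching it, limit read from the data, passing the limit was not always enough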
Target sequence (Q15084 whole entry, looked up): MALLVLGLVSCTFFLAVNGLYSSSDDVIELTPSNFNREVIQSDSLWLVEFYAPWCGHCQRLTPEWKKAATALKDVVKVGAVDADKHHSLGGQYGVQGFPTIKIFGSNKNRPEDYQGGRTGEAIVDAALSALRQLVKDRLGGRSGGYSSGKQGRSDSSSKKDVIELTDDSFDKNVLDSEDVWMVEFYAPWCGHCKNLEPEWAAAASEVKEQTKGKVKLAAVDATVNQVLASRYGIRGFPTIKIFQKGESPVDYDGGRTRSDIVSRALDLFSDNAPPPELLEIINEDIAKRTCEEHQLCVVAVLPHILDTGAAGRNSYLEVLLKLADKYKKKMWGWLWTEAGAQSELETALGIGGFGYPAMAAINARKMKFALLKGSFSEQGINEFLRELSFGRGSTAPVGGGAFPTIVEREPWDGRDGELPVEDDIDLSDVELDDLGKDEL
Numbers stand for hits; 0 = inactive; - = no result shown; [ ] = remark or other dose. Most compounds without a hit are left out; they make up all but 2.2% or so of the library.

SMILES	rRNA inh HTS	PvdQ acylase	PDI inh	HIV Env fusion	FN deposition inh	ERp5 block
O=C(CCc1c[nH]c2ccccc12)N1CCN(c2ccc(O)cc2)CC1	-29.1	0	0	0	0	0
Cc1ccc(S(=O)(=O)N(C)C[C@H]2Oc3cc(-c4cccc(F)c4)ccc3S(=O)(=O)N([C@H](C)CO)C[C@H]2C)cc1	0	-	-	64[16.7 µM]	-	0
COC(=O)C1C2CC3c4[nH]c5cc(OC)ccc5c4CCN3CC2CC(OC(=O)CC(C)=O)C1OC (configuration not stated)	0	0	0	0	0	0
CCS(=O)(=O)c1ncc(Cl)c(C(=O)Nc2ccc(C)cc2)n1	0	0	0	0	0	0
Cc1cc(C)c2nc(NNC(=O)c3ccc(S(=O)(=O)N4CCCCC4)cc3)sc2c1	-12	0	-	-	0	0
C[C@@H]1CN([C@H](C)CO)C(=O)c2cc(NC(=O)c3ccncc3)ccc2O[C@@H](C)CCCCO[C@H]1CN(C)C(=O)Nc1ccc(F)cc1	0	-	-	0	0	0
C[C@H]1CN([C@@H](C)CO)C(=O)c2cc(-c3ccc(C#N)cc3)cnc2O[C@H]1CN(C)Cc1ccccn1	0	-	-	0	0	0
O=C(CSc1ccccn1)N/N=C/c1cc([N+](=O)[O-])ccc1O	-19.4	0	0	0	0	0
CCC1(CC)NC(=O)N(CC(=O)OC(C)C(=O)Nc2ccc(NC(C)=O)cc2)C1=O (configuration not stated)	0	0	0	-	0	28.2
CC1=C(C(=O)OC2CCCCCCC2)C(c2ccc(O)cc2)NC(=O)N1 (configuration not stated)	-43.1	0	0	-	-	0
COc1ccc2c3c(n(C)c2c1)[C@H](CO)N(CC1CCCCC1)CC31CCN(C(C)=O)CC1	0	-	-	0	-	0
CCOC(=O)c1ccc(NC(=O)CN2CCN(c3ccccc3)CC2)cc1	-	0	0	-	-	-
CCC1CN(C(=O)NCc2ccccc2)c2cc(Cl)ccc2O1 (configuration not stated)	0	0	0	0	0	0
CO[C@H]1CN(C)C(=O)c2ccc(NC(=O)Nc3cccc(F)c3)cc2OC[C@@H](C)N(C(C)=O)C[C@H]1C	0	-	-	64.7[16.7 µM]	0	0
O=C(COc1ccc(Cl)cc1Cl)OCC(=O)N1CCCc2ccccc21	0	0	0	0	0	0
O=C(CN1C2CCCC1CC(NC(=O)c1ccco1)C2)Nc1ccccc1C(F)(F)F (configuration not stated)	-	0	0	0	0	-
CCCN1C[C@H](C)[C@@H](OC)CN(C)C(=O)c2ccc(NC(=O)CC)cc2OC[C@H]1C	0	-	-	-	0	-
O=C(C[C@@H]1CC[C@@H](NC(=O)C2CC2)[C@@H](CO)O1)NC1CCC1	0	-	-	0	0	0
C[C@@H]1CN(C)C(=O)Cc2ccccc2O[C@H]1CN(C)C(=O)OC(C)(C)C	0	-	-	-	0	-
COc1ccc(C(C)=O)cc1CSc1nnnn1-c1ccc(O)cc1	-48	0	0	0	0	0
COCCCNC(=O)c1cc2c(-c3ccc(Cl)cc3)nn(C)c2s1	0	0	0	0	0	0
CC(=O)N(c1ccccc1C)S(=O)(=O)c1ccc(Cl)cc1	0	0	0	0	-	0
COc1ccc(CC(N)c2csc(NC(=O)Nc3ccccc3C(C)C)n2)cc1 (configuration not stated)	0	-	0	0	0	0
Cc1cc(Br)cc(Br)c1OCC(=O)NNC(=O)CCC(=O)NCc1ccccc1	0	0	0	0	-	27.3
O=C(CSc1nnc(-c2ccccc2F)n1C1CC1)Nc1ccc2[nH]c(=O)[nH]c2c1	0	0	0	0	0	0
SMILES	rRNA inh HTS	PvdQ acylase	PDI inh	HIV Env fusion	FN deposition inh	ERp5 block
Cc1sc2ncnc(Sc3nnnn3-c3ccc(Cl)cc3)c2c1C	-	0	0	50	0	-
COCC#Cc1ccc2c(c1)O[C@@H](CN(C)C(=O)c1ccccc1)[C@@H](C)CN([C@@H](C)CO)S2(=O)=O	0	-	-	0	-	0
O=C(C1CCCCC1)N1CC(=O)N2[C@H](CO)[C@H](c3ccc(-c4cccnc4)cc3)[C@H]2C1	0	-	-	-	-	0
CCC(=O)N1CC2(C1)CN(C(=O)CC)[C@@H](CO)c1[nH]c3cc(OC)ccc3c12	0	-	-	0	-	0
CCOc1ccccc1C=C1SC(=S)NC1=O	0	0	0	78	0	0
CN(c1ccccc1)S(=O)(=O)c1ccc(C(=O)NCc2ccc(F)cc2)cc1	0	0	0	0	0	0
COc1ccc(NC(=O)NCCCN2CCN(c3cc(C)ccc3C)CC2)cc1	0	0	-	59	0	0
Cc1ccc(C(=O)N/N=C/c2ccc(-c3cccc(Cl)c3)o2)cn1	0	0	0	0	0	0
O=C(c1ccc(-c2ccc([N+](=O)[O-])cc2)o1)N1CCCCC1	0	0	0	0	0	0
COc1ccc(S(=O)(=O)N(C)C[C@@H]2Oc3ccc(NS(=O)(=O)c4cccs4)cc3CC(=O)N([C@H](C)CO)C[C@@H]2C)cc1	0	-	-	0	-	0
COc1ccc([Si](C)(C)[C@@H]2[C@@H](CCO)O[C@]3(C(=O)N(Cc4ccc(N5CCOC5=O)cc4)c4ccccc43)[C@H]2C)cc1	-	-	-	57.2[16.7 µM]	-	0
Cc1cc(/C=N/n2cnnc2)c(C)n1-c1ccc(OCc2ccc(Cl)cc2)cc1	-	0	0	-	-	-
CC(=O)N1CCC(=NNc2nc3ccccc3[nH]2)CC1	-18	0	0	0	0	0
C=CC(=O)N1C/C(=C/c2ccccc2)C(=O)/C(=C\c2ccccc2)C1	-43.8	0	0	78.9	39.8	0
C[C@@H]1CCCCO[C@H](CN(C)Cc2ccc3c(c2)OCO3)[C@H](C)CN([C@@H](C)CO)C(=O)c2cc(NC(=O)Nc3ccc(C(F)(F)F)cc3)ccc2O1	0	-	-	0	0	0
C[C@H](CO)N1C[C@H](C)[C@@H](CN(C)Cc2ccc(Cl)c(Cl)c2)Oc2ccc(N(C)C)cc2C1=O	0	-	-	58[16.7 µM]	0	0
O=C1c2ccccc2C(=O)N1CCCc1c[nH]c2ccccc12	-	0	0	0	-	-
Cc1nnn(C23C[C@@H]4C[C@@H](CC(C(=O)N5CCN(c6ccccc6)CC5)(C4)C2)C3)n1	-31	0	0	0	0	0
CN(C)C(=O)C[C@H]1C=C[C@@H](NC(=O)C2CC2)[C@H](CO)O1	0	-	-	0	0	0
CC1(C(=O)NS(=O)(=O)c2ccc(Cl)cc2)CCN1C(=O)CCc1ccc(Cl)cc1Cl (configuration not stated)	-30	-	0	0	0	0
CC(C)Cn1c(N)c(C(=O)COC(=O)c2ccccc2Cl)c(=O)n(C)c1=O	0	0	0	0	0	0
Cc1ccc(C2=C(O)c3ccccc3C(=O)C2=O)cc1	0	0	0	0	0	0
Cc1ccc(S(=O)(=O)N(C)C[C@H]2Oc3cc(-c4cccc(F)c4)ccc3S(=O)(=O)N([C@@H](C)CO)C[C@H]2C)cc1	0	-	-	69[16.7 µM]	-	0
Cc1ccc(-c2csc(NC(=O)c3cccc(C)c3)c2C(=O)O)cc1	-38.4	0	0	0	0	0
CC(=O)N[C@H]1C[C@@H]2O[C@@H](CO)CC[C@@H]2O[C@@H]1CCc1ccc(C#CC2(O)CCCC2)cc1	-	-	-	-	-	0
